Test results reported in ChEMBL document CHEMBL4813921, “Optimization of WZ4003 as NUAK inhibitors against human colorectal cancer” (Eur J Med Chem, 2021).
The source made the active and inactive calls. The calls are words filed in the database; no cut-off is given here.

Tests used:
[1] = target: T1, NUAK family SNF1-like kinase 1 (Homo sapiens) (UniProt O60285); experiment: Inhibition of NUAK1 (unknown origin) at 10 uM using CHKtide as substrate in presence of ATP measured after 60 mins by ADP-Glo assay
T1 sequence (whole entry): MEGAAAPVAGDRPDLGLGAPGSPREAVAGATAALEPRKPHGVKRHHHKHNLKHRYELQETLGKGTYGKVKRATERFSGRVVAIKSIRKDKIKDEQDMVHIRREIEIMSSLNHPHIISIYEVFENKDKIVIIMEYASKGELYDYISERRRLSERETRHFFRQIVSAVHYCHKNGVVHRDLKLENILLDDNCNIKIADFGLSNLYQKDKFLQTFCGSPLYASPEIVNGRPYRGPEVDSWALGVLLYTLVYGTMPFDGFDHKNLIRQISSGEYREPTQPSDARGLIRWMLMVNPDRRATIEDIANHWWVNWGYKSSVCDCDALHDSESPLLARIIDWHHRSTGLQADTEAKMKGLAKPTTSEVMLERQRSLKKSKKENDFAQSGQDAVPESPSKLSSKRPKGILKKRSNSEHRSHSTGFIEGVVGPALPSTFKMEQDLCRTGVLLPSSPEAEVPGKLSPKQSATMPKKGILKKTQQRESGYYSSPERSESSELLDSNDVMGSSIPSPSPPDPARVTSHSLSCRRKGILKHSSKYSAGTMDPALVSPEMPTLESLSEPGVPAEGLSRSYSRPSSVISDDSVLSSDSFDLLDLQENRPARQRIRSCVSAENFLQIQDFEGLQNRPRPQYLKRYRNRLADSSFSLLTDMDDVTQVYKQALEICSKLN

[2] = target: T2, NUAK family SNF1-like kinase 2 (Homo sapiens) (UniProt Q9H093); experiment: Inhibition of NUAK2 (unknown origin) at 10 uM using CHKtide as substrate in presence of ATP measured after 60 mins by ADP-Glo assay
T2 sequence (whole entry): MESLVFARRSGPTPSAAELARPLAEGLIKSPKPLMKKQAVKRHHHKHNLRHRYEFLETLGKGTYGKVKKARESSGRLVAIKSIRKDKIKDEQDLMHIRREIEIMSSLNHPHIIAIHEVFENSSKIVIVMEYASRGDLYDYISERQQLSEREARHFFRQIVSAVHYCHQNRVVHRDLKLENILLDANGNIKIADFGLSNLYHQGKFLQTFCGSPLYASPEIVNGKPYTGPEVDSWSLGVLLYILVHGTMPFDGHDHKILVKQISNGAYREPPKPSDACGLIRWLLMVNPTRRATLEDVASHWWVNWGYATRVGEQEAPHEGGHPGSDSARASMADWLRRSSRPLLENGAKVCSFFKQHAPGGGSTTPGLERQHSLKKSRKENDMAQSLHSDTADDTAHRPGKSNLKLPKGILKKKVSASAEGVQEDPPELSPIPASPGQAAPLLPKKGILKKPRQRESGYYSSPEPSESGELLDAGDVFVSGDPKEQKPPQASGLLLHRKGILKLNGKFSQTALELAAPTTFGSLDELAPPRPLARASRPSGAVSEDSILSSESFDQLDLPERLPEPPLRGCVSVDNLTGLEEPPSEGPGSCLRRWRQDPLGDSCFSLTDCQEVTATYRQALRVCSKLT

U2OS [3] = experiment: Antiproliferative activity against human U2OS cells assessed as reduction in cell viability at 10 uM measured after 1 to 5 days by MTT assay; type: functional; conditions: time 1-5 day
Procedure, shortened: (§1)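 MTT viability read daily over 1–5 days of exposure to 10 μM compound; mean ± SD, n = 3.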

HCT-116 [4] = experiment: Antiproliferative activity against human HCT-116 cells assessed as reduction in cell viability at 10 uM measured after 1 to 5 days by MTT assay relative to control; type: functional, cell-based; conditions: time 1-5 day; procedure, shortened: as §1
SW480 [5] = experiment: Antiproliferative activity against human SW480 cells assessed as reduction in cell viability at 10 uM measured after 1 to 5 days by MTT assay relative to control; type: functional, cell-based; conditions: time 1-5 day; procedure, shortened: as §1
U2OS [6] = experiment: Antiproliferative activity against human U2OS cells at 2.5 to 10 uM measured after 48 hrs by EdU staining based assay; type: functional, cell-based; conditions: dose 2.5-10 µM
Procedure, shortened: (§2)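 Cells exposed to a range of compound concentrations for 48 h, then EdU click-chemistry staining with DAPI counterstain. Confocal high-content imaging; DAPI-positive nuclei counted as total and EdU-positive as proliferating.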

HCT-116 [7] = experiment: Antiproliferative activity against human HCT-116 cells at 2.5 to 10 uM measured after 48 hrs by EdU staining based assay; type: functional, cell-based; conditions: dose 2.5-10 µM; procedure, shortened: as §2
SW480 [8] = experiment: Antiproliferative activity against human SW480 cells at 2.5 to 10 uM measured after 48 hrs by EdU staining based assay; type: functional, cell-based; conditions: dose 2.5-10 µM; procedure, shortened: as §2
U2OS [9] = experiment: Induction of apoptosis in human U2OS cells assessed as viable cells at 10 uM measured after 48 hrs by Annexin V-FITC/PI staining based flow cytometry method (reference value: 95.5%); type: functional; conditions: read-out: Activity
U2OS [10] = experiment: Induction of apoptosis in human U2OS cells assessed as early apoptotic cells at 10 uM measured after 48 hrs by Annexin V-FITC/PI staining based flow cytometry method (reference value: 2.8%); type: functional
U2OS [11] = experiment: Induction of apoptosis in human U2OS cells assessed as late apoptotic cells at 10 uM measured after 48 hrs by Annexin V-FITC/PI staining based flow cytometry method (reference value: 1.3%); type: functional
U2OS [12] = experiment: Induction of apoptosis in human U2OS cells assessed as necrotic cells at 10 uM measured after 48 hrs by Annexin V-FITC/PI staining based flow cytometry method (reference value: 0.4%); type: functional
HCT-116 [13] = experiment: Induction of apoptosis in human HCT-116 cells assessed as viable cells at 10 uM measured after 48 hrs by Annexin V-FITC/PI staining based flow cytometry method (reference value: 95.4%); type: functional; conditions: read-out: Activity
HCT-116 [14] = experiment: Induction of apoptosis in human HCT-116 cells assessed as early apoptotic cells at 10 uM measured after 48 hrs by Annexin V-FITC/PI staining based flow cytometry method (reference value: 0.8%); type: functional
HCT-116 [15] = experiment: Induction of apoptosis in human HCT-116 cells assessed as late apoptotic cells at 10 uM measured after 48 hrs by Annexin V-FITC/PI staining based flow cytometry method (reference value: 1.6%); type: functional
HCT-116 [16] = experiment: Induction of apoptosis in human HCT-116 cells assessed as necrotic cells at 10 uM measured after 48 hrs by Annexin V-FITC/PI staining based flow cytometry method (reference value: 2.2%); type: functional
SW480 [17] = experiment: Induction of apoptosis in human SW480 cells assessed as viable cells at 10 uM measured after 48 hrs by Annexin V-FITC/PI staining based flow cytometry method (reference value: 93.2%); type: functional; conditions: read-out: Activity
SW480 [18] = experiment: Induction of apoptosis in human SW480 cells assessed as early apoptotic cells at 10 uM measured after 48 hrs by Annexin V-FITC/PI staining based flow cytometry method (reference value: 2.6%); type: functional
SW480 [19] = experiment: Induction of apoptosis in human SW480 cells assessed as late apoptotic cells at 10 uM measured after 48 hrs by Annexin V-FITC/PI staining based flow cytometry method (reference value: 2.8%); type: functional
SW480 [20] = experiment: Induction of apoptosis in human SW480 cells assessed as necrotic cells at 10 uM measured after 48 hrs by Annexin V-FITC/PI staining based flow cytometry method (reference value: 1.4%); type: functional

Row | Structure (SMILES) | inhibition [1] | inhibition [2] | inhibition at 10 µM (U2OS [3]) [%] | also measured
1 | CCCN(CCC)c1ccc(Nc2ncc(Cl)c(Oc3cccc(NC(=O)CC)c3)n2)cc1 | 9.3% | inactive | 23.9 | 
2 | CCCN(CCC)c1ccc(Nc2ncc(Cl)c(Oc3cccc(NC(=O)CC)c3)n2)c(OC)c1 | inactive | inactive | 33.8 | 
3 | CCC(=O)Nc1cccc(Oc2nc(Nc3ccc(N4CCCCC4)cc3OC)ncc2Cl)c1 | 13.9% | inactive | 12.9 | 
4 | CCC(=O)Nc1cccc(Oc2nc(Nc3ccc(N4CCOCC4)cc3OC)ncc2Cl)c1 | 65.6% | 8.45% | 9.7 | 
5 | CCC(=O)Nc1cccc(Oc2nc(Nc3ccc(N(C)C)cc3)ncc2Cl)c1 | 72.6% | 31.7% | 60.3 | 
6 | CCC(=O)Nc1cccc(Oc2nc(Nc3ccc(N4CCCC4)cc3)ncc2Cl)c1 | inactive | inactive | 38.5 | 
7 | CCC(=O)Nc1cccc(Oc2nc(Nc3ccc(N4CCC(OC)CC4)cc3OC)ncc2Cl)c1 | 5.08% | inactive | 10.8 | 
8 | CCC(=O)Nc1cccc(Oc2ccnc(Nc3ccc(N4CCN(C)CC4)cc3)n2)c1 | 85.6% | 48.8% | 24 | 
9 | CCC(=O)Nc1cccc(Oc2nc(Nc3ccc(N(C)C)cc3OC)ncc2Cl)c1 | 80.6% | 15% | 4.83 | 
10 | CCC(=O)Nc1cccc(Oc2nc(Nc3ccc(N4CCCCC4)cc3)ncc2Cl)c1 | 86% | 72.3% | 48.4 | 
11 | CCC(=O)Nc1cccc(Oc2nc(Nc3ccc(N4CCC(C)CC4)cc3OC)ncc2Cl)c1 | 9.2% | inactive | 20.9 | 
12 | CCC(=O)Nc1cccc(Oc2nc(Nc3ccc(N(CC)CC)cc3OC)ncc2Cl)c1 | 10.8% | inactive | 8.69 | 
13 | CCC(=O)Nc1cccc(Oc2nc(Nc3ccc(N4CCC(OC)CC4)cc3)ncc2Cl)c1 | 86.5% | 53.4% | 48.7 | 
14 | CCC(=O)Nc1cccc(Oc2nc(Nc3ccc(N4CCCC4)cc3OC)ncc2Cl)c1 | 25.8% | inactive | 18.5 | 
15 | CCC(=O)Nc1cccc(Oc2nc(Nc3ccc(N4CCC(C)CC4)cc3)ncc2Cl)c1 | 13.4% | 24.8% | 44.2 | 
16 | CCC(=O)Nc1cccc(Oc2nc(Nc3ccc(N(CC)CC)cc3)ncc2Cl)c1 | 54.4% | 21.2% | 38.8 | 
17 | CCC(=O)Nc1cccc(Oc2nc(Nc3ccc(N4CCN(C)CC4)cc3OC)ncc2Cl)c1 | 85.8% | 84.8% | 47.3 | Activity (HCT-116 [4]): Active; Activity (SW480 [5]): Active; Activity (U2OS [6]): Active; Activity (HCT-116 [7]): Active; Activity (SW480 [8]): Active; viability at 10 µM (U2OS [9]): 90.8%; Activity (U2OS [10]): 6.2%; Activity (U2OS [11]): 2.6%; Activity (U2OS [12]): 0.4%; viability at 10 µM (HCT-116 [13]): 80.2%; Activity (HCT-116 [14]): 2.9%; Activity (HCT-116 [15]): 13.7%; Activity (HCT-116 [16]): 3.2%; viability at 10 µM (SW480 [17]): 94.5%; Activity (SW480 [18]): 2%; Activity (SW480 [19]): 2.7%; Activity (SW480 [20]): 0.8%
18 | Cc1nc(Nc2cnn(C3CCNCC3)c2)nc2c1N(C)C(=O)c1cc3ccccc3cc1N2C | 78.3% | 15.6% | 38.6 | 
19 | CCC(=O)Nc1cccc(Oc2nc(Nc3ccc(N4CCOCC4)cc3)ncc2Cl)c1 | 70.9% | 43.5% | 61.3 | 
20 | CCC(=O)Nc1cccc(Oc2nc(Nc3ccc(N4CCN(C)CC4)cc3Cl)ncc2Cl)c1 | 71.5% | 69.1% | 34.8 | 
